The record followed here is ChEMBL document CHEMBL3792296, “Synthesis and antiproliferative activity of 9-benzylamino-6-chloro-2-methoxy-acridine derivatives as potent DNA-binding ligands and topoisomerase II inhibitors” (Eur J Med Chem, 2016).

A short description of test [1]: Antiproliferative activity against human HCT116 cells after 48 hrs by MTT assay. Type of test: functional, cell-based. The settings on record: HCT-116, 48 h. An outline of the steps: (§1)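 MTT assay: cells seeded at 4-8 × 10³ per well, incubated overnight at 37 °C in 5% CO₂, then given fresh medium with graded compound concentrations or equal DMSO for 48 h. MTT (5 mg/mL solution) added for a further 4 h, formazan dissolved in DMSO, absorbance read at 490 nm. Six cancer cell lines tested.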
On the technique in general: Tetrazolium assays rely on reduction of a dye to a coloured formazan, in cell work by metabolically active cells.

Test [2] relates to A549. Briefly: Cell cycle arrest in human A549 cells assessed as accumulation at G0/G1 phase at 1 uM after 36 hrs by propidium iodide staining based flow cytometry (reference value: 61.65%). Type of test: functional.
In test [3] the test system is Calf thymus DNA. Briefly: Binding affinity to calf thymus DNA after 5 mins by UV-vis spectrophotometry. Type of test: nucleic-acid assay. The settings on record: Bos taurus. An outline of the steps: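 ctDNA at 0-44 µM is added to compound at 10 µM final in Tris-HCl buffer (pH 7.4). UV-vis absorption spectra are recorded after 5 min standing. The binding constant K_b is taken from a plot of absorption data against DNA concentration.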

Test [4] deals with A549. As to the kind of experiment: Induction of apoptosis in human A549 cells assessed as early apoptotic cells at 5 uM after 48 hrs by Annexin V-FITC/propidium iodide staining based FACS analysis (reference value: 0.94%). Type of test: functional. The essentials: (§2)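 A549 cells seeded at 2 × 10⁵ per well, incubated overnight, then treated at 0, 5 or 10 µM. The legend gives 36 or 48 h; the methods section states 24 h. Annexin V-FITC/PI kit staining followed by flow cytometry. Early and late apoptotic cells expressed as cumulative percentage relative to control.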
A general note: Flow cytometry measures light scatter and fluorescence of single cells or particles in a stream.

Test [5] addresses DNA topoisomerase 2-alpha (Homo sapiens) (UniProt P11388). As to the kind of experiment: Inhibition of human recombinant topoisomerase 2-alpha expressed in Escherichia coli assessed as reduction in enzyme-mediated relaxation of supercoiled pBR322 DNA at 10 to 50 uM after 10 to 15 mins by agarose gel electrophoresis. The essentials:
(§3)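 Relaxation of 500 ng supercoiled pBR322 by 1 unit human Topo I or Topo IIα, with or without compound, in 20 µL reaction buffer at 37 °C for 10-15 min. Reactions stopped with loading buffer, run on 0.8% agarose in TAE at 80 V for 30 min. Gels stained with ethidium bromide 2.5 µg/mL and viewed under UV.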

The subject of test [6] is A549. Briefly: Induction of apoptosis in human A549 cells assessed as late apoptotic cells at 10 uM after 36 hrs by Annexin V-FITC/propidium iodide staining based FACS analysis (reference value: 0.29%). Type of test: functional. The essentials:
as §2

The target in test [7] is DNA topoisomerase 2-alpha (Homo sapiens) (UniProt P11388). As to the kind of experiment: Inhibition of human recombinant topoisomerase 2-alpha expressed in Escherichia coli assessed as reduction in enzyme-mediated relaxation of supercoiled pBR322 DNA at 100 uM after 10 to 15 mins by agarose gel electrophoresis. The essentials:
as §3

Test [8] has as its system A549. As to the kind of experiment: Induction of apoptosis in human A549 cells assessed as increase in expression of cleaved caspase 7 at 1 to 2.5 uM after 48 hrs by Western blot analysis. Type of test: functional, cell-based. An outline of the steps: (§4)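 A549 cells grown to 80% confluency, treated with graded concentrations for 48 h, then lysed in Tris-HCl/NaCl/Triton X-100 buffer with protease inhibitors. 40 µg protein resolved on 12 or 15% SDS-PAGE and blotted to PVDF. Primary antibodies used at 1:1000 for 6-8 h, HRP anti-rabbit at 1:2000 for 2 h, ECL detection, β-actin as loading control.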
In general terms: Immunoblotting shows a protein as a band on a membrane.

In test [9] the test system is A549. As to the kind of experiment: Induction of apoptosis in human A549 cells assessed as late apoptotic cells at 10 uM after 48 hrs by Annexin V-FITC/propidium iodide staining based FACS analysis (reference value: 0.62%). Type of test: functional. The essentials: as §2
For test [10], the system named is A549. As to the kind of experiment: Induction of apoptosis in human A549 cells assessed as early apoptotic cells at 5 uM after 36 hrs by Annexin V-FITC/propidium iodide staining based FACS analysis (reference value: 0.29%). Type of test: functional. The essentials:
as §2

For test [11], the system named is A549. As to the kind of experiment: Cell cycle arrest in human A549 cells assessed as accumulation at G2/M phase at 1 uM after 36 hrs by propidium iodide staining based flow cytometry (reference value: 7.62%). Type of test: functional.
Test [12] deals with MCF7. As to the kind of experiment: Antiproliferative activity against human MCF7 cells after 48 hrs by MTT assay. The note with it: MCF7, 48 h. Type of test: functional, cell-based. An outline of the steps: as §1
In test [13] the test system is A549. Briefly: Cell cycle arrest in human A549 cells assessed as accumulation at S phase at 1 uM after 36 hrs by propidium iodide staining based flow cytometry (reference value: 30.73%). Type of test: functional.
The subject of test [14] is A549. As to the kind of experiment: Induction of apoptosis in human A549 cells assessed as increase in expression of cleaved caspase 9 at 1 to 2.5 uM after 48 hrs by Western blot analysis. Type of test: functional, cell-based. The essentials:
as §4

Test [15] concerns A549. Briefly: Induction of DNA damage in human A549 cells assessed as tail DNA at 5 uM after 24 hrs by propidium iodide staining based comet assay (reference value: 0.02%). Type of test: cell-based. An outline of the steps:
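Alkaline comet assay. About 10⁵ A549 cells per well incubated 12 h, then treated 24 h in serum-free medium against a DMSO control. Cells embedded in low-melting agarose, lysed 2 h, alkaline-unwound 0.5 h at 4 °C, electrophoresed at 300 mA for 25 min in the dark. Slides neutralized, PI-stained, 50 random cells scored for % tail DNA.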

Test [16] relates to A549. As to the kind of experiment: Cell cycle arrest in human A549 cells assessed as accumulation at G0/G1 phase at 5 uM after 36 hrs by propidium iodide staining based flow cytometry (reference value: 61.65%). Type of test: functional.
Test [17] deals with A549. As to the kind of experiment: Cell cycle arrest in human A549 cells assessed as accumulation at G0/G1 phase at 0.5 uM after 36 hrs by propidium iodide staining based flow cytometry (reference value: 61.65%). Type of test: functional.

Calls of active or inactive are those of the source. The calls are words filed in the database; no cut-off is given here.

Sequence of DNA topoisomerase 2-alpha (Homo sapiens) (P11388 whole entry): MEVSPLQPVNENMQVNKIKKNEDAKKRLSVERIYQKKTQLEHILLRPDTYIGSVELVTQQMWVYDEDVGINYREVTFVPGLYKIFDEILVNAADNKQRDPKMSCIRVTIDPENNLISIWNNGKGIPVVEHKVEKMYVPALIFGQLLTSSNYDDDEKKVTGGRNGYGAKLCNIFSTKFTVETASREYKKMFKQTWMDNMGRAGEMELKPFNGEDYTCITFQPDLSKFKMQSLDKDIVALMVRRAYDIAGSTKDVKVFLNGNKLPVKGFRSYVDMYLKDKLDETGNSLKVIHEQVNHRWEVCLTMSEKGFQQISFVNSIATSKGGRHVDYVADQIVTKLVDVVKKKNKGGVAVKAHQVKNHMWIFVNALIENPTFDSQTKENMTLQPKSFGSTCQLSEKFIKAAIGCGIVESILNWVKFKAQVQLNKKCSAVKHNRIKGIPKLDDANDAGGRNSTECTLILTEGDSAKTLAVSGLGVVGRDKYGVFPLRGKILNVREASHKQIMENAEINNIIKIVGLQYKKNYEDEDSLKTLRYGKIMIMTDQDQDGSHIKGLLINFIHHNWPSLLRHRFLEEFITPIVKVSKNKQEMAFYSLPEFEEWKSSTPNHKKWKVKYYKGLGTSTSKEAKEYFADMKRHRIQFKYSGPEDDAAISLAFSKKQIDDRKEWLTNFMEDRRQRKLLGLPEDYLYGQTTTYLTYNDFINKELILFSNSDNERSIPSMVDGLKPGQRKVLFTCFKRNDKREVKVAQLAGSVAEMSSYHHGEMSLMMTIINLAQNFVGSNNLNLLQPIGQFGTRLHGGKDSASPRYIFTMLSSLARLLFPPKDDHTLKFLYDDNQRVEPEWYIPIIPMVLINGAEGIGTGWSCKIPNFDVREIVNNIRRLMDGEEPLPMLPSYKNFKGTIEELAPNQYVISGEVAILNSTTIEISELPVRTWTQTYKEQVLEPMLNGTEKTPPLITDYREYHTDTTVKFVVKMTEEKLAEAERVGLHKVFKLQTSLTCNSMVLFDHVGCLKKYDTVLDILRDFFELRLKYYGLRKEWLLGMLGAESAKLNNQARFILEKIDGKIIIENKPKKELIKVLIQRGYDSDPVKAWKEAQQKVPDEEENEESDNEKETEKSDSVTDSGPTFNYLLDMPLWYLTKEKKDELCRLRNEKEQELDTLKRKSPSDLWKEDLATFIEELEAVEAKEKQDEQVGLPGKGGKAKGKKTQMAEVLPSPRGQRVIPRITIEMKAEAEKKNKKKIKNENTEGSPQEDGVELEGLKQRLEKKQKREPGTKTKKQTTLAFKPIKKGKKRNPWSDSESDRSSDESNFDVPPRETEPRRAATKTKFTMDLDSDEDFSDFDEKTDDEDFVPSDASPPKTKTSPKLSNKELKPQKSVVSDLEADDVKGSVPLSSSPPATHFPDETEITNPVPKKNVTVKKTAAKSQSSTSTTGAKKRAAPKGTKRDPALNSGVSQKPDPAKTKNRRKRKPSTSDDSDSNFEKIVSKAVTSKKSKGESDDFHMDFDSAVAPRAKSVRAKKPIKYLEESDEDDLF

A word on the IC50: it is the concentration at which inhibition is half-maximal. Consider `COc1ccc(CNc2c3ccc(Cl)cc3nc3ccc(OC)cc23)cc1`, for which the IC50 in test [1] amounted to 6.32 µM; in [12], 6.95 µM. Moreover, the Activity in [2] was 60.83%; in [4] it was 4.23%; in test [6], 88.13%; in test [9], 82.46%; in [10] it was 2.14%; in [11] it was 9.62%. The Activity in [13] was found to be 29.55%; in test [15], 52.3%; in test [16], 62.04%; in test [17] it was 61.48%. In test [3], this compound had a Kb of 1.68 ×10⁵ /M. In addition, the inhibition result in [5] and in test [7] was “Active” throughout. The outcome in [8] and in [14] was Active.
